The values that follow come from ChEMBL document CHEMBL1250479, “Biological diversity from a structurally diverse library: systematically scanning conformational space using a pyranose scaffold” (J Med Chem, 2010).

The target of assay [1] is T1, Melanin-concentrating hormone receptor 1 (Homo sapiens, UniProt Q99705). Kind of assay: Displacement of [I125I]MCH from human MCH1 receptor expressed in CHO cells by scintillation counting. Type of assay: cell-based. Put shortly: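 SPA competition on membranes of CHO cells stably expressing human MCH1, premixed with WGA-PVT beads (0.25 mg/well). Test compound was added at increasing concentrations with [125I]-MCH in HEPES pH 7.4 buffer containing CaCl2, MgCl2 and 0.2% BSA, incubated 2 h at room temperature, then scintillation-counted. Phe-(D)Tyr-MCH served as reference ligand; IC50 came from sigmoidal dose-response fits.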
T1 sequence (Q99705 whole entry): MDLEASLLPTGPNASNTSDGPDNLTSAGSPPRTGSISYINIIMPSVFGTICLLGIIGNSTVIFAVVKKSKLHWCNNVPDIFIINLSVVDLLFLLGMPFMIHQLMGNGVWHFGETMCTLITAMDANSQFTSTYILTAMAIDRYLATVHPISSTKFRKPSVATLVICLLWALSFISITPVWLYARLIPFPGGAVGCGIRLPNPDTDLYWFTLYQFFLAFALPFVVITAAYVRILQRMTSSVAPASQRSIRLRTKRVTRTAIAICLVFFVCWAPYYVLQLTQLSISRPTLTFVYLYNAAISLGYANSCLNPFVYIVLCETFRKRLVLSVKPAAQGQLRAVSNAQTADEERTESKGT

Assay [2] has as its target Somatostatin receptor type 4 (Homo sapiens, UniProt P31391). Kind of assay: Displacement of [125I]iodotyrosyl from human SST4 receptor expressed in CHO cells. It is filed as cell-based. Put shortly: (§1)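 Membranes from CHO cells stably expressing cloned human sst1–5 were used at 2 µg protein/well (sst1), 0.2 (sst2) or 0.7 (sst3, sst4, sst5). After GF/B filtration, bound label was counted. Nonspecific binding used 1 µM SST28; Ki came from single-site fits with known Kd; tested once in duplicate.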

Assay [3] concerns the target Somatostatin receptor type 1 (Homo sapiens, UniProt P30872). Put plainly: Displacement of [125I]iodotyrosyl from human SST1 receptor expressed in CHO cells. It is filed as cell-based. An outline of the steps: as §1
On the technique in general: Loss of bound radioactivity is the signal in a displacement assay; it reports binding, not function.

Assay [4] deals with Somatostatin receptor type 3 (Homo sapiens, UniProt P32745). Kind of assay: Displacement of [125I]iodotyrosyl from human SST3 receptor expressed in CHO cells. Type of assay: cell-based. Put shortly: as §1
Somatostatin receptor type 3, sequence (P32745 whole entry): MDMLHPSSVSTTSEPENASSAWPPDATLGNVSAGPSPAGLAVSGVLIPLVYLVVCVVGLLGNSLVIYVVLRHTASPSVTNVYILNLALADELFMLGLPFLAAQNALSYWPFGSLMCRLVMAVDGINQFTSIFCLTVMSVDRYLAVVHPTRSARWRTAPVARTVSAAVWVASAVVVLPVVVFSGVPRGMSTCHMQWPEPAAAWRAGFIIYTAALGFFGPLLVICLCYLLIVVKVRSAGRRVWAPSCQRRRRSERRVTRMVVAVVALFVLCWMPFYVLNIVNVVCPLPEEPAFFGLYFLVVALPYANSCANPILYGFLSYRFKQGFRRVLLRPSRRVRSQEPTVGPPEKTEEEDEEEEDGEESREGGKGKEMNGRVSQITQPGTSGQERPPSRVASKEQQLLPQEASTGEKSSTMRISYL
The target in assay [5] is Somatostatin receptor type 2 (Homo sapiens, UniProt P30874). Kind of assay: Displacement of [125I]iodotyrosyl from human SST2 receptor expressed in CHO cells. Type of assay: cell-based. Put shortly:
as §1

The target in assay [6] is Somatostatin receptor type 5 (Homo sapiens, UniProt P35346). Kind of assay: Displacement of [125I]iodotyrosyl from human SST5 receptor expressed in CHO cells. Type of assay: cell-based. An outline of the steps: as §1
Somatostatin receptor type 5, sequence (P35346 whole entry): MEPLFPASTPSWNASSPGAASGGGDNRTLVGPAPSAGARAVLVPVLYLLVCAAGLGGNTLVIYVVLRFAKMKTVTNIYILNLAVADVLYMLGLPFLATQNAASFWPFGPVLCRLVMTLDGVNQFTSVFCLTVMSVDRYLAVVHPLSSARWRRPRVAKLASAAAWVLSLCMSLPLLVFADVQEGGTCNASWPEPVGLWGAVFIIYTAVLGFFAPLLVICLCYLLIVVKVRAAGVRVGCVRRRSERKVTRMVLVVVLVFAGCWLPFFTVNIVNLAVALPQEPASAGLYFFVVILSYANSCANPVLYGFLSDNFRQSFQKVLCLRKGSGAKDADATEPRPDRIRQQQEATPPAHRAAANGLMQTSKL
Assay [7] has as its target T1, Melanin-concentrating hormone receptor 1. Kind of assay: Displacement of [I125I]MCH from human MCH1 receptor expressed in CHO cells (empty) by scintillation counting. The following applies: 3 uM.

Bounds are passed on as bounds.

Somatostatin receptor type 2, sequence (P30874 whole entry): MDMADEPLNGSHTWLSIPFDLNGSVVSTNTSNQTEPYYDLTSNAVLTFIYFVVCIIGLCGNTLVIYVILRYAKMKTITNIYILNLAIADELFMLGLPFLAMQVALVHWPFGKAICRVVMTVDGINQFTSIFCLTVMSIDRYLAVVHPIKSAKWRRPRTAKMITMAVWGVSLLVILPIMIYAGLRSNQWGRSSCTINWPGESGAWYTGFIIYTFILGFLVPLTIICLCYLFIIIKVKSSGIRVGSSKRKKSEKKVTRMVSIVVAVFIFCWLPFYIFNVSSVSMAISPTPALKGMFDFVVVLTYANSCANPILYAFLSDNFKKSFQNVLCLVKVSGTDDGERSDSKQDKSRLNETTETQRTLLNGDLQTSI
Somatostatin receptor type 4, sequence (P31391 whole entry): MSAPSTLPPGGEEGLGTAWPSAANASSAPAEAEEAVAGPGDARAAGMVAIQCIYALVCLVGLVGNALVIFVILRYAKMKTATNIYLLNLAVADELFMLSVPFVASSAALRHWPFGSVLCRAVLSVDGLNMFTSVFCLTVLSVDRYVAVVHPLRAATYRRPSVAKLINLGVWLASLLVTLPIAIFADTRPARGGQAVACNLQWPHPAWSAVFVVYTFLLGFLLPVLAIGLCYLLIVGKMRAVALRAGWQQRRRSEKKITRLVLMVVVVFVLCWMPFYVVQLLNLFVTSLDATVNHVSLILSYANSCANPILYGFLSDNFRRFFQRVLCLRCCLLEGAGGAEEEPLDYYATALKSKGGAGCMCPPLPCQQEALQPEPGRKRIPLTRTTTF
Somatostatin receptor type 1, sequence (P30872 whole entry): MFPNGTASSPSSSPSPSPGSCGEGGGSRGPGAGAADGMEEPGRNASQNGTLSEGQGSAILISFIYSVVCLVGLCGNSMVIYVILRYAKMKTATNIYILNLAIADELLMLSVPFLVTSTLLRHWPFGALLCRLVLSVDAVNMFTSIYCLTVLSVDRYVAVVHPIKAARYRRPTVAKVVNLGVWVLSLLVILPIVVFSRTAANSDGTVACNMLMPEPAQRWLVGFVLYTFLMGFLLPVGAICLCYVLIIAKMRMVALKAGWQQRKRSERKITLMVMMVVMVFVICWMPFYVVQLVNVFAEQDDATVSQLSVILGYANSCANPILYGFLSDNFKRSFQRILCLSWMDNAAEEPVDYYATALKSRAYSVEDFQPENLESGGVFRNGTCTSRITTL

What is called Ki is a measure of affinity in units of concentration, obtained from inhibition or displacement. A higher Ki goes with a looser hold on the target. `COC[C@H]1OC(OCc2ccc(Cl)cc2)[C@H](NC(=O)CCCN=C(N)N)[C@@H](OCc2ccc3ccccc3c2)[C@@H]1O` (some centres undefined) returned a Ki in assay [1] of 2600 nM.
A word on the IC50: it is the concentration at which inhibition is half-maximal. Read a high IC50 as weaker potency in that assay. In assay [2], `CS[C@@H]1O[C@H](COCc2ccccc2)[C@@H](O)[C@@H](OCc2ccc3ccccc3c2)[C@H]1NC(=O)CCN` showed a half-inhibitory concentration (IC50) of 660 nM. In other words, the sub-micromolar range.
For the compound `COC[C@H]1O[C@@H](OCCc2ccccc2)[C@H](NC(=O)CCCN)[C@@H](OCc2ccc3ccccc3c2)[C@@H]1O`, the half-inhibitory concentration (IC50) in assay [3] was greater than 10000 nM; in assay [4] it was 1320 nM; in assay [5] it was 3320 nM; in assay [2], greater than 10000 nM; in assay [6], 180 nM.
Consider `COC[C@H]1O[C@H](OCc2ccc(Cl)cc2)[C@H](NC(=O)CCCN=C(N)N)[C@@H](OCc2ccc(Cl)cc2)[C@@H]1O`, for which, in assay [1], the IC50 amounted to 120 nM.
Same read-out and setting: the result for `COC[C@H]1O[C@H](OCc2ccc3ccccc3c2)[C@H](NC(=O)CCCN=C(N)N)[C@@H](OCc2ccc(Cl)cc2)[C@@H]1O` reads 920 nM.
On to `CS[C@@H]1O[C@H](COCc2ccc3ccccc3c2)[C@@H](O)[C@@H](OCc2ccc3ccccc3c2)[C@H]1NC(=O)CCN`, for which the IC50 in assay [2] worked out at 440 nM. This counts as sub-micromolar.
Regarding `COC[C@H]1O[C@@H](OCc2ccc(Cl)cc2)[C@H](NC(=O)CCCN=C(N)N)[C@@H](OCc2ccc3ccccc3c2)[C@@H]1O`, in assay [7], the concentration for half-maximal inhibition (IC50) is greater than 3000 nM.
Regarding `COC[C@H]1O[C@H](OCCc2ccccc2)[C@H](NC(=O)CCCN)[C@H](OCc2ccc3ccccc3c2)[C@@H]1O`, the IC50 in assay [3] is greater than 10000 nM; in assay [4], 8400 nM; in assay [5], 6100 nM; in assay [2], greater than 10000 nM; in assay [6], 200 nM.
For the compound `CS[C@@H]1O[C@H](COCc2ccccc2)[C@@H](O)[C@@H](OCc2ccc3ccccc3c2)[C@H]1NC(=O)CCN=C(N)N`, the IC50 in assay [2] is 180 nM.
With `COC[C@H]1OC(OCc2ccc(Cl)cc2)[C@H](NC(=O)CCCN=C(N)N)[C@@H](OCc2ccc(Cl)cc2)[C@@H]1O` (some centres undefined), in assay [1], the Ki came to 1200 nM.
Still for that read-out and setting: the result for `COC[C@H]1OC(OCCc2ccccc2)[C@H](NC(=O)CCCN=C(N)N)[C@@H](OCc2ccc(Cl)cc2)[C@@H]1O` (some centres undefined) reads 3500 nM.
`COC[C@H]1O[C@H](OCc2ccc3ccccc3c2)[C@H](NC(=O)CCCN=C(N)N)[C@@H](OCc2ccc3ccccc3c2)[C@@H]1O` displayed an IC50 in assay [1] of 1160 nM.
As for `CS[C@@H]1O[C@H](COCc2ccc(Cl)cc2)[C@@H](O)[C@@H](OCc2ccc3ccccc3c2)[C@H]1NC(=O)CCN`, the half-maximal inhibitory concentration (IC50) in assay [3] was 9590 nM; in assay [4] it was 6330 nM; in assay [5], 980 nM; in assay [2], 430 nM; in assay [6], 6000 nM.
Consider `COC[C@H]1OC(OCc2ccc3ccccc3c2)[C@H](NC(=O)CCCN=C(N)N)[C@@H](OCc2ccc3ccccc3c2)[C@@H]1O` (some centres undefined), for which the Ki in assay [1] is 5100 nM. This lies in the single-digit micromolar range.
For the compound `COC[C@H]1O[C@@H](OCc2ccc3ccccc3c2)[C@H](NC(=O)CCN)[C@@H](OCc2ccc3ccccc3c2)[C@@H]1O`, the half-inhibitory concentration (IC50) worked out at 2800 nM in assay [3]; 380 nM in assay [4]; 650 nM in assay [5]; 4000 nM in assay [2]; 20 nM in assay [6].
Take `COC[C@H]1OC(OCCc2ccccc2)[C@H](NC(=O)CCN)C(OCc2ccc3ccccc3c2)[C@@H]1O` (some centres undefined): in assay [6], the IC50 was 160 nM. This lies in the sub-micromolar range.
Consider `CS[C@@H]1O[C@H](COCc2ccc(Cl)cc2)[C@@H](O)[C@@H](OCc2ccc3ccccc3c2)[C@H]1NC(=O)CCCN=C(N)N`, for which the IC50 in assay [2] turned out to be 720 nM.
`COC[C@H]1OC(OCc2ccc3ccccc3c2)[C@H](NC(=O)CCN=C(N)N)[C@@H](OCc2ccc3ccccc3c2)[C@@H]1O` (some centres undefined) came in with an inhibitory constant (Ki) in assay [1] of 6300 nM.
Consider `COC[C@H]1O[C@H](OCc2ccc(Cl)cc2)[C@H](NC(=O)CCCN=C(N)N)[C@@H](OCc2ccc3ccccc3c2)[C@@H]1O`, for which the IC50 in assay [1] came to 450 nM.
As for `COC[C@H]1O[C@H](OCc2ccc3ccccc3c2)[C@H](NC(=O)CCCN)[C@H](OCc2ccc(Cl)cc2)[C@@H]1O`, the IC50 in assay [3] was greater than 10000 nM; in assay [4], 500 nM; in assay [5] it was greater than 10000 nM; in assay [2] it was greater than 10000 nM; in assay [6], 70 nM.
For `COC[C@H]1O[C@@H](OCc2ccc(Cl)cc2)[C@H](NC(=O)CCCN=C(N)N)[C@@H](OCc2ccc(Cl)cc2)[C@@H]1O`, in assay [1], the IC50 came out at 1660 nM.
As to `COC[C@H]1OC(OCc2ccc3ccccc3c2)[C@H](NC(=O)CCCN=C(N)N)[C@@H](OCc2ccc(Cl)cc2)[C@@H]1O` (some centres undefined), the inhibition constant (Ki) in assay [1] came to 1800 nM. This lies in the single-digit micromolar range.
Regarding `COC[C@H]1O[C@@H](OCc2ccc3ccccc3c2)[C@H](NC(=O)CCCN=C(N)N)[C@@H](OCc2ccc(Cl)cc2)[C@@H]1O`, in assay [1], the concentration for half-maximal inhibition (IC50) is 1750 nM.
Still for that read-out and setting: under `COC[C@H]1O[C@H](OCCc2ccccc2)[C@H](NC(=O)CCCN=C(N)N)[C@@H](OCc2ccc(Cl)cc2)[C@@H]1O` stands 540 nM.
Take `COC[C@H]1O[C@@H](OCc2ccc3ccccc3c2)[C@H](NC(=O)CCCN)[C@@H](OCc2ccc(Cl)cc2)[C@@H]1O`: the concentration for half-maximal inhibition (IC50) is greater than 10000 nM in assay [3], greater than 10000 nM in assay [5], greater than 10000 nM in assay [2] and 50 nM in assay [6].
Turning to `COC[C@H]1OC(OCc2ccc3ccccc3c2)[C@H](NC(=O)CN=C(N)N)[C@@H](OCc2ccc(Cl)cc2)[C@@H]1O` (some centres undefined), the Ki in assay [1] came out at 6600 nM.
